System: MS2 coat protein
Assay: apparent Kd, MS2 coat protein; higher = weaker binding; RNA-MaP array; FMN 200 µM where present
Method in brief: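 Stalled E. coli RNA polymerase transcribed each design on Illumina sequencing-chip clusters. The clusters were titrated with SNAP-549-labelled MS2 coat protein, starting at 0.7 or 1.5 nM and doubling up to 3 µM, first without ligand and then with constant ligand, in 100 mM Tris-HCl pH 7.5, 80 mM KCl, 4 mM MgCl2, BSA, DTT, yeast tRNA and Tween-20. Green signal was normalised to red-channel RNA signal and to the control-cluster median Fmax. The apparent Kd is the median of filtered binding-curve fits made for each cluster.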

[1] = designed as: OFF switch for flavin mononucleotide, no ligand
[2] = ligand present: flavin mononucleotide, designed as: OFF switch for flavin mononucleotide
[3] = designed as: ON switch for flavin mononucleotide, no ligand
[4] = ligand present: flavin mononucleotide, designed as: ON switch for flavin mononucleotide

Sequence	apparent Kd [1]	apparent Kd [2]	apparent Kd [3]	apparent Kd [4]
CCAGCGUGUGUGAGGAUAUGCUGGUCCUUGGAUCAGCAGAAGGCACAUGAGGAUCACCCAUGUGAGAACGUUGG	23.1 nM	105 nM		
CCAGUGCGGGUGGUAUGGCUAACAUGAGGAUCACCCAUGUUGCAGGAUAUCGGCCAGAUUGGGCGCGAGAAGGGCAACGCUGAA	86.6 nM	32.6 nM		
CCAUGGCAUGUAGGAUAUGUCUGACAAAGUCAGACAGAAGGACAUGAGGAUCACCCAUGUAGGAAAUAACCACAUAAGCCAUGG	6.32 nM	5.86 nM		
CCAUGGUGGGCAGGAUAUCGUCCAGCUUGCGGACGAGAAGGGCUAGAACAUGAGGAUCACCCAUGUGAAAAGCGGGUUGUCCAA	27.8 nM	145 nM		
CCAUGUUAGCAGGAUAUGCAAUUAUUCUUUUAAGCAGAAGGGCUUACAUGAGGAUCACCCAUGUAACAUUUCAU	17.3 nM	85.4 nM		
CCCAAACUUGGGCUUGGUGGUGCAUAGGAUAUCCUUGAACAUGAGGAUCACCCAUGUACAACUGUGGAGAAGGGUGCAGGGCCU			372 nM	111 nM
CCCAAACUUGGGCUUGGUUGUGCAUAGGAUAUCCUUGGACAUGAGGAUCACCCAUGUACAACUGUGGAGAAGGGUGCAGGACCU			39.1 nM	16.4 nM
CCCACAUGAGGAUAUCCAUCUGGAUCAGACUAGAUCCUGAUGGAGAAGGUACAUGAGGAUCACCCAUGUGUGGG	301 nM	222 nM		
CCCACGAAAGUCGAACGAUGAUGGAGAAGGAGUAUAACAUGACAUGAGGAUCACCCAUGUGCCAACUAGGAUAUCCAUCAUGGG	9.72 nM	8.55 nM		
CCCACGAAAGUCGAACGAUGUAGGAGAAGGACAAUAACAUGACAUGAGGAUCACCCAUGUGCCAUGUAGGAUAUCCUACAUGGG	7.86 nM	7.78 nM		
CCCACGAGCGUAGGAUAUACAUGAGGAUCACCCAUGUAGGCACAAUGUCCCAGCUAGUGACCAGUGUAGAAGGACGUGUCUGGG	50.8 nM	107 nM		
CCCAGCUAUGUGAGGAUAUUCACAUCGAUGGUAGUGAAGAAGGCACAUGAGGAUCACCCAUGUUGGUUGCCGAU	19.4 nM	28.7 nM		
CCCAGUUAGGAAGGAUAUUGUACAUGAGGAUCACCCAUGUAAUAAAUGAGGAUCACGGAUGUAUACAAGAAGGUCCGGAUAGGC	70.4 nM	140 nM		
CCCGGCGUGUCGCUACGCCGAGAGCAGGAUAUUCCGCCGUGAUCUACAUGAGGAUCACCCAUGUGGAAGAAGGGCUACACAAAA	14.2 nM	122 nM		
CCCGUGUUAGGAUAUACGGCACACCCGCCAGCGGGUAUAUAGUAGAAGGAACAUGAGGAUCACCCAUGUAUAGC	16.1 nM	46.6 nM		
CCCUCAAGCGAGGAUAUAAAUGCGCAUUCGCGGUUAGAAGGCGCUACAUGAGGAUCACCCAUGUAAUAAAAUGG	68.2 nM	86.4 nM		
CCCUCACAUGAGGAUCACCCAUGUCAGGAUAUCUCACAUCGGCCUUAGGCCGAUGUCUAGAGAAGGGACGUAUC	22.1 nM	29.5 nM		
CCCUCGGGAGGAUAUGGGUGUUUUUACAUGAGGAUCACCCAUGUGGAGUAACAUGUGGGUCCAGAAGGCCCAAGGG	1400 nM	663 nM		
CCGAAACCUCAGAAGGACCACAUGAGGAUCACCCAUGUCAAGCAAAACGGUAGGAUAUGAGGGAAAAGUCGGUGUACCCGACAG			8.93 nM	5.76 nM
CCGAUAAAUGGAGGAUAUGGAGCCUUAUUGGCUCCAGAAGGCUAAUAACAUGAGGAUCACCCAUGUCGGCGGUCUAAUGACCGA			81.3 nM	33 nM
CCGCCCUGAGGAUAUCCACCCUCAUACAUGAGGAUCACCCAUGUUCACCCUUGGGUUCCCGGAGAAGGCAGCCUUC	566 nM	548 nM		
CCGCUAAAUGGAGGAUAUGGAGCCUUAUUGGCUCCAGAAGGUCAAAACAUGAGGAUCACCCAUGUGCGGCGGUCUAAUGACCGA			186 nM	50.2 nM
CCGCUCGAGCAGAAGGCAAUGAGGGUUAUACAUUGAGGAUAUGCUACGUACGUGGUACAUGAGGAUCACCCAUGUAGCCUAUCU			788 nM	93.4 nM
CCGCUGUGAGGAUAUUAGUAGUAGUCAGAAUAGACUAUUACUGAGAAGGCACAUGAGGAUCACCCAUGUCGCGG	31.2 nM	43.1 nM		
CCGGAAAGGAAGGAUAUGCUAGACGAAAGUCUAGCAGAAGGUCCUACAUGAGGAUCACCCAUGUGUCCUACCGG	47.2 nM	60.5 nM		
CCGGAAAUACAGGAUAUAGGAGUCGAUAGACUCCUAGAAGGGUAUACAUGAGGAUCACCCAUGUUCCUUACCGG	45.9 nM	50.1 nM		
CCGGAAAUGAAGGAUAUAGGAGUCGAUAGACACCUAGAAGGUCAUACAUGAGGAUCACCCAUGUGUCCUACCGG	15.2 nM	31 nM		
CCGGAAAUGAAGGAUAUAGGUGUCGAUAGACACCUAGAAGGUCAUACAUGAGGAUCACCCAUGUGUCCUACCGG	16.1 nM	30.6 nM		
